Activity calls are given as the source filed them. The rule behind the calls is not given here.
What was measured:
[1] = test system: Pseudomonas aeruginosa; assay: Antibacterial activity against Pseudomonas aeruginosa CICC 21630 after 18 hrs by broth microdilution method; type: functional; conditions: CICC 21630, 18 h
How it was run: (§1)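 Broth microdilution in Mueller-Hinton broth. Exponential-phase bacteria (37 °C, 220 rpm shaking) were diluted to about 1 × 10^6 CFU/mL and mixed 1:1 with two-fold serial peptide dilutions. MIC is the lowest concentration with no visible turbidity after 18 h at 37 °C. Controls were uninoculated MHB and untreated culture. Run at least three times, two replicates each.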

[2] = test system: RAW264.7; assay: Inhibition of LPS-induced iNOS expression in mouse RAW264.7 cells at 10 mg/L after 18 hrs by Western blot analysis; type: functional, cell-based
How it was run: (§2)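 Western blot of RAW264.7 lysates after 18 h with LPS at 100 ng/mL, with or without peptide at 10 mg/L. Lysates were run on 8% or 12% SDS-PAGE, transferred to PVDF and blocked in 5% milk/TBST. Primary antibodies were applied at 4 °C overnight, then HRP secondary and ECL detection. β-actin was the loading control.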

[3] = test system: Pseudomonas aeruginosa; assay: Antibacterial activity against Pseudomonas aeruginosa 25349 clinical isolate after 18 hrs by broth microdilution method; type: functional; conditions: Pseudomonas aeruginosa, 25349, 18 h
[4] = test system: RAW264.7; assay: Downregulation of LPS-induced IL-1beta mRNA expression in mouse RAW264.7 cells at 10 mg/L after 18 hrs by real-time PCR analysis; type: functional, cell-based
How it was run: (§3)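 qRT-PCR: RAW264.7 cells were stimulated with LPS (100 ng/mL) with or without peptide at 10 mg/L for 18 h at 37 °C. Total RNA was taken up with TRIzol. Transcript levels were normalized to GAPDH and expressed as fold change versus untreated cells. Three experiments, triplicates each.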

[5] = test system: Pseudomonas aeruginosa; assay: Drug uptake in Pseudomonas aeruginosa ATCC 27853 treated with FITC-labeled compound at MIC after 30 mins by confocal fluorescence microscopy; type: ADME; conditions: 0.5 h
How it was run: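 Cells were pelleted at 5,000 g for 5 min, washed three times in PBS, smeared and imaged by confocal microscopy with 488 nm excitation.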

[6] = test system: Pseudomonas aeruginosa; assay: Antibacterial activity against ciprofloxacin-resistant Pseudomonas aeruginosa 11411 after 18 hrs by broth microdilution method; type: functional; conditions: Pseudomonas aeruginosa, 11411, 18 h
How it was run: (§4)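 Broth microdilution in Mueller-Hinton broth. Exponential-phase bacteria (37 °C, 220 rpm shaking) were diluted to about 1 × 10^6 CFU/mL and mixed 1:1 with two-fold serial peptide dilutions. Controls were uninoculated MHB and untreated culture. Run at least three times, two replicates each.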

[7] = test system: RAW264.7; assay: Downregulation of LPS-induced IL-6 mRNA expression in mouse RAW264.7 cells at 10 mg/L after 18 hrs by real-time PCR analysis; type: functional, cell-based; how it was run: as §3
[8] = test system: Pseudomonas aeruginosa; assay: Antibacterial activity against Pseudomonas aeruginosa ATCC 27853 assessed as induction of outer membrane permeabilization by measuring NPN uptake by spectrofluorophotometric analysis; type: functional
How it was run: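 Exponential-phase cells were washed in HEPES pH 7.4 with 5 mM glucose and diluted to about 10^5 CFU/mL. NPN was added at 10 µM final, then peptide at varying concentrations. Fluorescence (ex 350/em 420 nm) was followed to plateau. Values are % NPN uptake relative to polymyxin B at 10 mg/L (100%). Three experiments, duplicates.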

[9] = test system: RAW264.7; assay: Downregulation of LPS-induced TNF-alpha mRNA expression in mouse RAW264.7 cells at 10 mg/L after 18 hrs by real-time PCR analysis; type: functional, cell-based; how it was run: as §3
[10] = test system: Staphylococcus aureus; assay: Antibacterial activity against Staphylococcus aureus ATCC 29213 after 18 hrs by broth microdilution method; type: functional; conditions: ATCC 29213, 18 h
How it was run: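 Broth microdilution. Exponential-phase bacteria grown in MHB at 37 °C, diluted to about 1 × 10^6 CFU/mL in MHB and mixed 1:1 with two-fold dilutions of peptide. MIC is the lowest concentration with no visible turbidity after 18 h at 37 °C. Controls were uninoculated broth and peptide-free culture. At least three repeats, duplicates each.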

[11] = test system: Lipopolysaccharide (LPS); assay: Binding affinity to Pseudomonas aeruginosa ATCC 27853 LPS by SPR spectroscopic analysis
How it was run: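 Biacore SPR. Peptides were amine-coupled to CM5 chips at 20 µg/mL in 10 mM acetate pH 6.0, giving about 1300 RU. LPS at 3.125–12.5 µg/mL in 20 mM Tris/100 mM NaCl pH 7.4 was flowed at 10 µL/min. Surfaces were regenerated with 50 mM NaOH plus 0.05% SDS. Three independent runs.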

[12] = test system: RAW264.7; assay: Inhibition of LPS-induced NO production in mouse RAW264.7 cells at 10 mg/L after 18 hrs by Griess assay; type: functional, cell-based
How it was run: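 RAW264.7 cells (5 × 10^5/well) were stimulated with LPS at 100 ng/mL, with or without peptide at 10 mg/L, for 18 h at 37 °C. Nitrite in the medium was measured with Griess reagent at 540 nm against a NaNO2 standard curve. Three independent experiments.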

[13] = test system: Pseudomonas aeruginosa; assay: Antibacterial activity against Pseudomonas aeruginosa ATCC 27853 after 18 hrs in presence of FeCl3 by broth microdilution method; type: functional; conditions: ATCC 27853, 18 h
How it was run: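 Broth microdilution MIC against ATCC 27853 in Mueller-Hinton broth with added salt at final concentrations: NaCl 150 mM, KCl 4.5 mM, NH4Cl 6 µM, ZnCl2 8 µM, FeCl3 4 µM. Inoculum about 1 × 10^6 CFU/mL from exponential phase, mixed 1:1 with two-fold peptide dilutions. MIC read as no visible turbidity after 18 h at 37 °C.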

[14] = test system: RAW264.7; assay: Inhibition of LPS-induced IkappaB-alpha protein degradation in mouse RAW264.7 cells at 10 mg/L after 18 hrs by Western blot analysis; type: functional, cell-based; how it was run: as §2
[15] = test system: Pseudomonas aeruginosa; assay: Antibacterial activity against gentamicin-resistant Pseudomonas aeruginosa 11421 after 18 hrs by broth microdilution method; type: functional; conditions: Pseudomonas aeruginosa, 11421, 18 h; how it was run: as §4
[16] = test system: RAW264.7; assay: Downregulation of LPS-induced TNF-alpha level in mouse RAW264.7 cells at 10 mg/L after 18 hrs by ELISA; type: functional, cell-based
How it was run: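 ELISA of secreted TNF-α in culture medium of RAW264.7 cells treated 18 h with LPS 100 ng/mL alone or with peptide at 10 mg/L. Samples were run in duplicate; release was normalized to untreated controls.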

[17] = test system: Pseudomonas aeruginosa; assay: Antibacterial activity against Pseudomonas aeruginosa ATCC 27853 after 18 hrs by broth microdilution method; type: functional; conditions: ATCC 27853, 18 h; how it was run: as §1
[18] = test system: Pseudomonas aeruginosa; assay: Antibacterial activity against Pseudomonas aeruginosa CICC 21625 after 18 hrs by broth microdilution method; type: functional; conditions: CICC 21625, 18 h; how it was run: as §1
[19] = test system: Pseudomonas aeruginosa; assay: Antibacterial activity against Pseudomonas aeruginosa 26305 clinical isolate after 18 hrs by broth microdilution method; type: functional; conditions: Pseudomonas aeruginosa, 26305, 18 h
[20] = test system: Pseudomonas aeruginosa; assay: Antibiofilm activity in Pseudomonas aeruginosa ATCC 27853 assessed as reduction in biomass after 24 hrs by crystal violet staining-based method; type: functional
How it was run: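 Overnight culture was diluted 1:100 and grown 24 h at 37 °C to form biofilms. Loose cells were removed and fresh broth added with peptide at 1×, 4× or 8× MIC for another 24 h. Biofilms were stained with 0.1% crystal violet for 10 min, washed, and dye extracted in 95% ethanol before reading absorbance. Results are % of untreated biofilm; three repeats in duplicate, mean ± SD.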

[21] = test system: Pseudomonas aeruginosa; assay: Antibacterial activity against ceftazidime-resistant Pseudomonas aeruginosa 11431 after 18 hrs by broth microdilution method; type: functional; conditions: Pseudomonas aeruginosa, 11431, 18 h; how it was run: as §1

Row | Substance | MIC [1] [µg/mL] | inhibition [2] | MIC [3] [µg/mL] | Activity [4] | Drug uptake [5] | MIC [6] [µg/mL] | Activity [7] | Activity [8] | Activity [9] | MIC [10] [µg/mL] | Activity [11] | inhibition [12] | MIC [13] [µg/mL] | inhibition [14] | MIC [15] [µg/mL] | Activity [16] | MIC [17] [µg/mL] | MIC [18] [µg/mL] | MIC [19] [µg/mL] | Activity [20] | also measured
1 | H-LRRLRRRWWRRRLRRL-NH2 | 8 | Active | 16 | Active | Active | 8 | Active | Dose-dependent effect | Active | 8 | Dose-dependent effect | Active | 8 | Active | 16 | Active | 8 | 16 | 8 | Dose-dependent effect | MIC [21]: 16 µg/mL
2 | H-LRRLRRRWWWRRRLRRL-NH2 | 4 | Active | 4 | Active | Active | 4 | Active | Dose-dependent effect | Active | 8 | Dose-dependent effect | Active | 4 | Active | 8 | Active | 4 | 8 | 4 | Dose-dependent effect | MIC [21]: 4 µg/mL

— ChEMBL document CHEMBL4007441, “Novel Design of Heptad Amphiphiles To Enhance Cell Selectivity, Salt Resistance, Antibiofilm Properties and Their Membrane-Disruptive Mechanism” (J Med Chem, 2017)
